Data on five compounds can be found in ChEMBL document CHEMBL1671842, “Synthesis and antibacterial activity of a novel class of 15-membered macrolide antibiotics, "11a-azalides"” (2011).

In brackets after ≈: the same amount, converted by molar mass.

The subject of assay [1] is Streptococcus pneumoniae. Nature of the assay: Antibacterial activity against erythromycin-resistant Streptococcus pneumoniae 205. Type of assay: functional. The method in brief: (§1)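 MIC by broth microdilution following CLSI (formerly NCCLS) guidelines for S. pneumoniae.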
The test system of assay [2] is Streptococcus pneumoniae. Nature of the assay: Antibacterial activity against erythromycin-susceptible Streptococcus pneumoniae ATCC 49619. Type of assay: functional. The method in brief:
as §1

As to `CO[C@]1(C)C[C@H](O[C@H]2[C@H](C)[C@@H](O[C@@H]3O[C@H](C)C[C@H](N(C)C)[C@H]3O)[C@@](C)(O)C[C@@H](C)[C@H](O)[C@H](C)CN(C)CCOC(=O)[C@@H]2C)O[C@@H](C)[C@@H]1O`, the MIC against Streptococcus pneumoniae [1] is > 128 µg/mL; in the assay on Streptococcus pneumoniae [2], 4 µg/mL (≈ 5.79 µM).

As to `CO[C@]1(C)C[C@H](O[C@H]2[C@H](C)[C@@H](O[C@@H]3O[C@H](C)C[C@H](N(C)C)[C@H]3O)[C@@](C)(O)C[C@@H](C)[C@H](O)[C@H](C)CN(C)[C@@H](COCc3ccccc3)COC(=O)[C@@H]2C)O[C@@H](C)[C@@H]1O`, the MIC in the assay on Streptococcus pneumoniae [1] turned out to be 128 µg/mL (≈ 158 µM); in the assay with Streptococcus pneumoniae [2] it was 2 µg/mL (≈ 2.47 µM).

In the case of `CO[C@]1(C)C[C@H](O[C@H]2[C@H](C)[C@@H](O[C@@H]3O[C@H](C)C[C@H](N(C)C)[C@H]3O)[C@@](C)(O)C[C@@H](C)[C@H](O)[C@H](C)CN(C)C[C@@H](COCc3ccccc3)OC(=O)[C@@H]2C)O[C@@H](C)[C@@H]1O`, the values for the MIC against Streptococcus pneumoniae [1] and with Streptococcus pneumoniae [2] were 64 µg/mL (≈ 78.9 µM) and 1 µg/mL (≈ 1.23 µM), respectively.

For the compound `CO[C@]1(C)C[C@H](O[C@H]2[C@H](C)[C@@H](O[C@@H]3O[C@H](C)C[C@H](N(C)C)[C@H]3O)[C@@](C)(O)C[C@@H](C)[C@H](O)[C@H](C)CN(C)C[C@H](COCc3ccccc3)OC(=O)[C@@H]2C)O[C@@H](C)[C@@H]1O`, the figures for the MIC with Streptococcus pneumoniae [1] and in the assay on Streptococcus pneumoniae [2] were 32 µg/mL (≈ 39.5 µM) and 0.12 µg/mL (≈ 0.148 µM), respectively.

Regarding `CC[C@H]1OC(=O)[C@H](C)[C@@H](O[C@H]2C[C@@](C)(OC)[C@@H](O)[C@H](C)O2)[C@H](C)[C@@H](O[C@@H]2O[C@H](C)C[C@H](N(C)C)[C@H]2O)[C@](C)(OC)C[C@@H](C)C(=O)[C@H](C)[C@@H](O)[C@]1(C)O` [CLARITHROMYCIN], the minimum inhibitory concentration (MIC) against Streptococcus pneumoniae [1] is > 128 µg/mL; in the assay on Streptococcus pneumoniae [2], 0.03 µg/mL (≈ 0.0401 µM).
